From PubChem BioAssay
Compounds with a hit are over-represented: about 1.4% of the library has one in this group of screens.
TbMetRS inhib: blocks T. brucei methionyl-tRNA synthetase activity; purified T. brucei MetRS, ATP depletion, Kinase-Glo luminescence; inhibition, % at 11.9 µM; 360,000 compounds, 0.4% hits;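 active = inhibition above a per-plate cutoff of the control wells' mean inhibition plus 3 SD, cut at about 5.5% in these data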
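Material: parasite MetRS enzyme / Replication: singlicate, one well per compound / Signal: luminescence of leftover ATP / Schedule: 2 h aminoacylation at 25 °C after 15 min preincubation / Medium: HEPES-MgCl2-KCl buffer plus DTT, spermine, BSA, pyrophosphatase / Doses: 11.9 µM single point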
Rin1 Abl inh: blocks binding of human Rin1 to Abl. inhibition, % at 7.35 µM. P00519+Q13671. 360,000 compounds, 0.4% hits. TR-FRET Rin1/Abl binding, biochemical; in the data active = inhibition above about 5%, passing the limit was not always enough
UCH37 inh: inhibitors of human deubiquitinating enzyme UCH37. Q9Y5K5. purified proteasome/UCH37, Ub-AMC cleavage fluorescence. inhibition, % (test concentration not listed). 330,000 compounds, 0.33% hits;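 active = mean inhibition over replicate wells above about 20%, limit read from the data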
Target sequence (Q9Y5K5 whole entry, looked up): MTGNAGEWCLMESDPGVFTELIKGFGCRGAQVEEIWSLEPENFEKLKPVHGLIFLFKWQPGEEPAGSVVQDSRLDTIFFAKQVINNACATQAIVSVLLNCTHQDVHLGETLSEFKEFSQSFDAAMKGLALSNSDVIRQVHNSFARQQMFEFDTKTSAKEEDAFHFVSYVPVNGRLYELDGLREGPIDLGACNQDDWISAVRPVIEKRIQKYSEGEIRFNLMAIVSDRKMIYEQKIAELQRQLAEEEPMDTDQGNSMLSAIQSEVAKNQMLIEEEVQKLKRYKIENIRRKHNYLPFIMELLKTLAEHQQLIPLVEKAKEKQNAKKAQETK
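System: Proteasome-associated human UCH37 deubiquitinase; Input: 0.15 nM proteasome in added enzyme buffer; Also added: Ub-AMC substrate from 1 µM stock; Incubation: 30 min compound-proteasome preincubation then 25 min substrate reaction, room temperature; Detection: fluorescence, ex 355 nm, em 460 nm; Read-out: % inhibition of Ub-AMC cleavage fluorescence; Benchmarks: no-proteasome and no-compound wells.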
ATG4B inh: ATG4B (human) cysteine protease inhibition | Q9Y4P1 | ATG4B cleavage of LC3-PLA2, NBD-HPC fluorescence, 1 h | inhibition, % at 8.33 µM | 340,000 compounds, 0.51% hits | AID 504462; in the data active = inhibition above about 40%
Target sequence (Q9Y4P1 whole entry, looked up): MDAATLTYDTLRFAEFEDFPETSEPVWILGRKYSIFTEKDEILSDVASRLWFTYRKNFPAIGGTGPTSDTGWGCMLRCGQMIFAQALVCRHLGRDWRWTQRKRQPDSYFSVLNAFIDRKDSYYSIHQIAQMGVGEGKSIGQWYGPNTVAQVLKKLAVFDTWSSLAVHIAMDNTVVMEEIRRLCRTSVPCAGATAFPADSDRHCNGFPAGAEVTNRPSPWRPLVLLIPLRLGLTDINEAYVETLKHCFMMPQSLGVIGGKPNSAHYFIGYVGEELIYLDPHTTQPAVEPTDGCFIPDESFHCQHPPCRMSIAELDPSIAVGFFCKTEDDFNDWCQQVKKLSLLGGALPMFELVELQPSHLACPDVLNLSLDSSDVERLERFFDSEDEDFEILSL
Tb MetRS conf: Trypanosoma brucei MetRS inhibition confirmed; shares compounds with TbMetRS inhib; T. brucei MetRS enzyme, luminescence (ATP depletion); inhibition, % at 11.9 µM; 1,400 compounds, 93% hits; AID 624412; in the data active = inhibition above about 7%
Jurkat tox: kills Jurkat cells in T. brucei MetRS counterscreen; shares compounds with TbMetRS inhib; Jurkat cells viability, ATP luminescence; inhibition, % at 8.3 µM; 1,400 compounds, 12% hits; AID 624413; in the data active = inhibition above about 15%
Tb MetRS inh FP: inhibits T. brucei methionyl tRNA synthetase in orthogonal FP test. AID 651607. 1,400 compounds, 44% hits. shares compounds with TbMetRS inhib. inhibition, % at 11.9 µM. purified T. brucei MetRS, fluorescence polarization; in the data active = inhibition above about 17%
Of the large screens only hits and unclear results are named; the others gave an inactive call (follow-up assays come after a bar, where shown).

CCN(CC)CCn1c(SCC(=O)NCc2ccccc2)nc2c(sc3ccccc32)c1=O	none
Fc1ccc2[nH]c3c(NCCN4CCOCC4)ncnc3c2c1	TbMetRS inhib 27 | Tb MetRS conf 47 | Jurkat tox inactive | Tb MetRS inh FP 20
CC1CCC(NC(=O)c2ccc(-n3cncn3)c([N+](=O)[O-])c2)CC1 (stereo not given)	TbMetRS inhib 12.1 | Tb MetRS conf 51.8 | Jurkat tox inactive | Tb MetRS inh FP 24.4
COc1ccc(NC(=O)Nc2cccc3c2O[C@H](CN(C)S(=O)(=O)c2cccs2)[C@@H](C)CN([C@H](C)CO)C3=O)cc1	none
CSc1cccc(NC(=O)Cn2cnc(S(=O)(=O)N3CCCC3)c2)c1	TbMetRS inhib 8.6 | Tb MetRS conf 19.5 | Jurkat tox inactive | Tb MetRS inh FP inactive
O=C(c1ccco1)N1CCN(c2cc(N3CCOCC3)c(F)cc2[N+](=O)[O-])CC1	none
Cn1c(N)c(C(=O)COC(=O)CCCc2nc3ccccc3s2)c(=O)n(C)c1=O	none
CCOC(=O)CC(=O)NC(C)(C)CCCCC(C)(C)NC(=O)CC(=O)OCC	TbMetRS inhib 6.9 (no result: UCH37 inh) | Tb MetRS conf inactive | Jurkat tox inactive | Tb MetRS inh FP inactive
O=C(c1ccc(Cl)cc1)C(Cn1cncn1)C(Sc1ccccc1)c1ccccc1 (stereo not given)	none
COc1cccc(Nc2nc3ccccc3c(=O)[nH]2)c1	TbMetRS inhib 8.6 | Tb MetRS conf 17.8 | Jurkat tox inactive | Tb MetRS inh FP inactive
COc1ccc(N2CCN(C(=O)CCCCn3c(=O)[nH]c4ccsc4c3=O)CC2)cc1	TbMetRS inhib 6.7 | Tb MetRS conf 12.6 | Jurkat tox inactive | Tb MetRS inh FP inactive
Oc1ccccc1Oc1c(F)c(F)nc(N2CCCC2)c1F	none
CCOc1ccc(C2C(C#N)=C(N)Oc3nc[nH]c(=O)c32)cc1OC (stereo not given)	none
O=C(CSc1nnc2c(n1)[nH]c1ccccc12)NCc1ccccc1F	TbMetRS inhib 6.5 | Tb MetRS conf 44.5 | Jurkat tox inactive | Tb MetRS inh FP 27.4
Cc1cc(SCC(=O)N/N=C/c2ccc(O)cc2O)c(C)cc1Br	TbMetRS inhib 52 (no result: UCH37 inh) | Tb MetRS conf 92 | Jurkat tox 41 | Tb MetRS inh FP 75
O=C(NCCc1ccccc1)c1ccc2nc(-c3ccco3)c(-c3ccco3)nc2c1	none
O=C(NCC1COc2ccccc2O1)c1ccc(-n2cncn2)c([N+](=O)[O-])c1 (stereo not given)	TbMetRS inhib 19.4 | Tb MetRS conf 57.7 | Jurkat tox inactive | Tb MetRS inh FP 30.7
Clc1ccc2[nH]c3c(NCCN4CCOCC4)ncnc3c2c1	TbMetRS inhib 42 | Tb MetRS conf 62 | Jurkat tox inactive | Tb MetRS inh FP 26
Cc1cc(NS(=O)(=O)c2ccc(NC(=O)C(F)(F)F)cc2)nc(C)n1	none
COc1ccc(OCCn2c(N)nc3ccccc32)cc1	TbMetRS inhib 39 | Tb MetRS conf 62 | Jurkat tox inactive | Tb MetRS inh FP 32
O=C(CSc1nc2ccccc2[nH]1)NC1CCCc2ccccc21 (stereo not given)	none
O=C(Cc1ccc(Cl)cc1)Nc1cc(S(=O)(=O)N2CCOCC2)ccc1N1CCCC1	TbMetRS inhib 38.6 | Tb MetRS conf 52.3 | Jurkat tox inactive | Tb MetRS inh FP 27.6
CCn1c(SCC(=O)NCc2ccco2)nc2ccccc2c1=O	none
Cc1ccc2[nH]c(=O)c(CN(CC3CCCO3)C(=S)NCc3ccco3)cc2c1 (stereo not given)	TbMetRS inhib 12 | Tb MetRS conf 23 | Jurkat tox inactive | Tb MetRS inh FP inactive
O=C(Cc1n[nH]c(=O)c2ccccc12)Nc1ccc(-c2nnc3n2CCCCC3)cc1	none
CC1CCCC(C)N1C(=O)COC(=O)c1ccc(S(=O)(=O)N(C)c2ccccc2)cc1 (stereo not given)	none
O=C(CCCC1=NS(=O)(=O)c2ccccc2N1)OCc1ccc(Cl)cc1	TbMetRS inhib 20.2 | Tb MetRS conf 44.2 | Jurkat tox inactive | Tb MetRS inh FP inactive
CCc1nc(N2CCCCC2C(=O)O)c2oc3ccccc3c2n1 (stereo not given)	none
COCC(=O)N(Cc1cc2cc(C)ccc2[nH]c1=O)c1cccc(C)c1C	TbMetRS inhib 5.6 | Tb MetRS conf 12 | Jurkat tox inactive | Tb MetRS inh FP inactive
O=C1CCN(CCc2ccccc2)CCN1[C@H](CO)Cc1ccccc1	none
COc1ccc(NC(=O)N(Cc2cc3cc(C)ccc3[nH]c2=O)CC2CCCO2)cc1 (stereo not given)	TbMetRS inhib 12 | Tb MetRS conf 49 | Jurkat tox inactive | Tb MetRS inh FP 17
O=C(CSCc1ccc([N+](=O)[O-])cc1)N/N=C/c1cccnc1	TbMetRS inhib 9.2 (no result: UCH37 inh) | Tb MetRS conf 34 | Jurkat tox inactive | Tb MetRS inh FP inactive
COc1cc(N)c(C(=O)c2nccc3cc(OC)c(OC)cc23)cc1OC	none
O=C(c1ccccc1)c1c[nH]c(C(=O)NCCCn2ccnc2)c1	none
Cn1c(=O)c2sccc2n(CC(=O)NCCC2=CCCCC2)c1=O	none (no result: UCH37 inh)
c1ccc(C2=Nn3c(nnc3-c3cccs3)SC2)cc1	none
O=C(NC1CCCCC1)c1ccc(-n2cncn2)c([N+](=O)[O-])c1	TbMetRS inhib 23.8 | Tb MetRS conf 50.9 | Jurkat tox inactive | Tb MetRS inh FP 28.4
O=C(CSCC(=O)OCn1nnc2ccccc2c1=O)Nc1ccc(Cl)cc1	TbMetRS inhib 16.0 | Tb MetRS conf 14.3 | Jurkat tox inactive | Tb MetRS inh FP inactive
O=C(Cn1nnc2ccccc2c1=O)NCCc1ccccc1	none
O=C(c1ccc2[nH]c(=O)c(=O)[nH]c2c1)N1CCN(Cc2ccccc2)CC1	none
COc1ccc(N2CCC(CNC(=O)Nc3ccc(Cl)cc3)C2)cc1 (stereo not given)	TbMetRS inhib 13.8 | Tb MetRS conf 28.7 | Jurkat tox inactive | Tb MetRS inh FP 25.4
Cc1nc2ccc(NC(=O)c3cccnc3)cc2s1	none
O=C(NCc1ccccc1)C1=C[C@@H](c2ccc(Br)cc2)C[C@@H](OCc2ccc(CO)cc2)O1	none
c1ccc(Sc2cnc3ccccc3n2)cc1	none
CN(C)C(=O)c1ccccc1Sc1ccc(Cl)cc1Cl	TbMetRS inhib 6.0 | Tb MetRS conf 16.2 | Jurkat tox inactive | Tb MetRS inh FP inactive
COc1ccc(N2CCN(C(=O)CCCn3c(=O)[nH]c4ccsc4c3=O)CC2)cc1	none
COc1ccc(-c2noc([C@@H]3O[C@H](CO)[C@H](O)[C@H](O)[C@H]3O)n2)cc1OC	TbMetRS inhib 7.5 (no result: UCH37 inh, ATG4B inh) | Tb MetRS conf inactive | Jurkat tox inactive | Tb MetRS inh FP inactive
Cn1c(SCC(=O)Nc2ccc3cn[nH]c3c2)nnc1-c1cnccn1	TbMetRS inhib 7.8 | Tb MetRS conf 14.2 | Jurkat tox inactive | Tb MetRS inh FP inactive
O=C(Nc1ccc(Br)cc1)c1cccc(S(=O)(=O)Nc2ccccn2)c1	none
